Assay results published in ChEMBL document CHEMBL5724801, “EUbOPEN Chemogenomics Library - Multiplex” (2024).
“And” between values parts separate entries of the source, which are not always exact repeats. Equal entries are not always repeated.

Tested on: U2OS
Assay: Multiplex assay against U2OS
Type: toxicity, cell-based
Conditions: human
Method in brief: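 With compound added, live cells were imaged on a CQ1 microscope at 37°C and 5% CO2; staining with Hoechst33342, BioTracker Green Microtubule Cytoskeleton Dye, MitoTracker Red and Annexin V Alexa Fluor 680 had been done at seeding. The CellPathfinder machine-learning gating scheme split cells into Hoechst high-intensity objects or normal cells, normal cells into healthy, pyknosed or fragmented nuclei, and pyknosed cells into mitotic or apoptotic. The tubulin, mitochondrial-mass and membrane-permeability phenotypes are per cents of healthy-nucleus cells.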

[1] = 12 h, 1 µM, compound concentration 1 uM
[2] = 12 h, 10 µM, compound concentration 10 uM
[3] = 24 h, 1 µM, compound concentration 1 uM
[4] = 24 h, 10 µM, compound concentration 10 uM
[5] = 48 h, 1 µM, compound concentration 1 uM
[6] = 48 h, 10 µM, compound concentration 10 uM

O=C(Nc1ccccc1Cl)c1cnc2ccc(C3CCNCC3)cn12.O=C(O)C(=O)O
Population Apoptotic (%) [1]: 34.62% and 26.09% | Population Fragmented Nuclei (%) [1]: 1.77% and 0.57% | Population Healthy Nuclei (%) [1]: 86.73% and 86.21% | Population Hoechst High Intensity Objects (%) [1]: 0% | Population Membrane Permeable-Phenotype (%) [1]: 0.77% and 5.33% | Population Mitochondria Different-Phenotype (%) [1]: 0% and 4% | Population Mitotic Cells (%) [1]: 65.38% and 73.91% | Population Normal (%) [1]: 100% | Population Pyknosed Nuclei (%) [1]: 11.5% and 13.22% | Population Tubulin-Different-Phenotype (%) [1]: 0.26% and 0.67% | Total Cell Count [1]: 452 and 174 | Population Apoptotic (%) [2]: 36.51% and 44.74% | Population Fragmented Nuclei (%) [2]: 2.48% and 4.95% | Population Healthy Nuclei (%) [2]: 81.93% and 76.24% | Population Hoechst High Intensity Objects (%) [2]: 0% | Population Membrane Permeable-Phenotype (%) [2]: 2.42% and 7.79% | Population Mitochondria Different-Phenotype (%) [2]: 0% and 9.09% | Population Mitotic Cells (%) [2]: 63.49% and 55.26% | Population Normal (%) [2]: 100% | Population Pyknosed Nuclei (%) [2]: 15.59% and 18.81% | Population Tubulin-Different-Phenotype (%) [2]: 5.14% and 3.25% | Total Cell Count [2]: 404 and 202 | Population Apoptotic (%) [3]: 38.71% and 50% | Population Fragmented Nuclei (%) [3]: 2.92% and 3.06% | Population Healthy Nuclei (%) [3]: 81.98% and 83.84% | Population Hoechst High Intensity Objects (%) [3]: 0% | Population Membrane Permeable-Phenotype (%) [3]: 0.79% and 4.17% | Population Mitochondria Different-Phenotype (%) [3]: 0% and 3.12% | Population Mitotic Cells (%) [3]: 61.29% and 50% | Population Normal (%) [3]: 100% | Population Pyknosed Nuclei (%) [3]: 15.1% and 13.1% | Population Tubulin-Different-Phenotype (%) [3]: 0.59% and 1.56% | Total Cell Count [3]: 616 and 229 | Population Apoptotic (%) [4]: 50% and 42.31% | Population Fragmented Nuclei (%) [4]: 3.44% and 5.18% | Population Healthy Nuclei (%) [4]: 75.51% and 63.75% | Population Hoechst High Intensity Objects (%) [4]: 0.2% and 0.4% | Population Membrane Permeable-Phenotype (%) [4]: 2.14% and 8.12% | Population Mitochondria Different-Phenotype (%) [4]: 0.8% and 10.62% | Population Mitotic Cells (%) [4]: 50% and 57.69% | Population Normal (%) [4]: 99.8% and 99.6% | Population Pyknosed Nuclei (%) [4]: 21.05% and 31.08% | Population Tubulin-Different-Phenotype (%) [4]: 4.02% and 2.5% | Total Cell Count [4]: 495 and 252 | Population Apoptotic (%) [5]: 50.86% and 56.25% | Population Fragmented Nuclei (%) [5]: 4.49% and 3.81% | Population Healthy Nuclei (%) [5]: 84.2% and 83.11% | Population Hoechst High Intensity Objects (%) [5]: 0% and 0.27% | Population Membrane Permeable-Phenotype (%) [5]: 2.09% and 5.57% | Population Mitochondria Different-Phenotype (%) [5]: 0% and 0.98% | Population Mitotic Cells (%) [5]: 49.14% and 43.75% | Population Normal (%) [5]: 100% and 99.73% | Population Pyknosed Nuclei (%) [5]: 11.32% and 13.08% | Population Tubulin-Different-Phenotype (%) [5]: 0.93% and 2.3% | Total Cell Count [5]: 1025 and 368 | Population Apoptotic (%) [6]: 54.92% and 58.04% | Population Fragmented Nuclei (%) [6]: 4.59% and 4.38% | Population Healthy Nuclei (%) [6]: 68.57% and 60.62% | Population Hoechst High Intensity Objects (%) [6]: 0.96% and 0% | Population Membrane Permeable-Phenotype (%) [6]: 5.07% and 11.34% | Population Mitochondria Different-Phenotype (%) [6]: 0.81% and 4.64% | Population Mitotic Cells (%) [6]: 45.08% and 41.96% | Population Normal (%) [6]: 99.04% and 100% | Population Pyknosed Nuclei (%) [6]: 26.84% and 35% | Population Tubulin-Different-Phenotype (%) [6]: 3.45% and 9.28% | Total Cell Count [6]: 726 and 320

Cc1cc(O)c(-c2ccc([C@@H](C)CN(C)C)cc2)c2c1[nH]c(=O)c1sccc12
Population Apoptotic (%) [1]: 70% [middle of 4 runs] | Population Healthy Nuclei (%) [1]: 48% and 63% and 56.09% and 62.5% | Population Hoechst High Intensity Objects (%) [1]: 4% and 2% and 0.32% and 0% | Population Normal (%) [1]: 95% and 97% and 99.68% and 100% | Population Tubulin-Different-Phenotype (%) [1]: 12% and 14% and 4% and 6.67% | Population Apoptotic (%) [2]: 64% and 69% and 40.85% and 42.19% | Population Healthy Nuclei (%) [2]: 50% and 56% and 56.98% and 52.11% | Population Hoechst High Intensity Objects (%) [2]: 4% and 8% and 0% | Population Mitotic Cells (%) [2]: 35% and 30% and 59.15% and 57.81% | Population Normal (%) [2]: 95% and 91% and 100% | Population Pyknosed Nuclei (%) [2]: 41.28% [middle of 4 runs] | Population Tubulin-Different-Phenotype (%) [2]: 72% and 45% and 70.41% and 64.86% | Population Apoptotic (%) [3]: 92% [middle of 4 runs] | Population Healthy Nuclei (%) [3]: 34% [middle of 4 runs] | Population Hoechst High Intensity Objects (%) [3]: 8% and 6% and 0.34% and 0% | Population Normal (%) [3]: 91% and 93% and 99.66% and 100% | Population Tubulin-Different-Phenotype (%) [3]: 19% and 12% and 11.11% and 17.07% | Population Apoptotic (%) [4]: 81% and 82% and 58.37% and 68.63% | Population Healthy Nuclei (%) [4]: 31% [middle of 4 runs] | Population Hoechst High Intensity Objects (%) [4]: 9% [middle of 4 runs] | Population Membrane Permeable-Phenotype (%) [4]: 16% [middle of 4 runs] | Population Mitochondria Different-Phenotype (%) [4]: 70% [middle of 4 runs] | Population Mitotic Cells (%) [4]: 31.37% [middle of 4 runs] | Population Normal (%) [4]: 90% and 87% and 99.35% and 100% | Population Pyknosed Nuclei (%) [4]: 67.86% [middle of 4 runs] | Population Tubulin-Different-Phenotype (%) [4]: 64.47% [middle of 4 runs] | Total Cell Count [4]: 210 [middle of 4 runs] | Population Apoptotic (%) [5]: 96% and 100% and 72.95% and 83.47% | Population Healthy Nuclei (%) [5]: 18% [middle of 4 runs] | Population Normal (%) [5]: 82% and 84% and 99.63% and 98.84% | Population Tubulin-Different-Phenotype (%) [5]: 25% and 50% and 28.57% | Total Cell Count [5]: 250 [middle of 4 runs] | Population Apoptotic (%) [6]: 96% and 100% and 80.93% and 86.67% | Population Healthy Nuclei (%) [6]: 17% and 13% and 14.23% and 9.84% | Population Mitochondria Different-Phenotype (%) [6]: 45% and 50% and 33.33% | Population Mitotic Cells (%) [6]: 13.33% [middle of 4 runs] | Population Normal (%) [6]: 79% and 84% and 98.92% and 99.19% | Population Pyknosed Nuclei (%) [6]: 31% and 78.47% and 86.07% | Population Tubulin-Different-Phenotype (%) [6]: 64% [middle of 4 runs] | Total Cell Count [6]: 220 [middle of 4 runs]
